Among the data in ChEMBL document CHEMBL1134584 (J Med Chem, 2001) are Ki and IC50 values, retold here.

One may read the Ki as a dissociation constant, usually derived from enzyme kinetics or from competition with a known ligand. The low end stands for a stronger hold on the target, the high end for a looser hold on the target. In general, IC50 refers to the point on the concentration scale where inhibition reaches its midpoint. A low value points to greater potency.

Structures are written as SMILES.

In assay [1] the target is Somatostatin receptor type 5 (Homo sapiens, UniProt P35346). Briefly: Inhibition of [125 I -Tyr]SRIF-14 binding to membranes isolated from CHO-K1 cells expressing cloned human SRIF receptor (sst-5) subtype. The format is cell membranes.
Assay [2] concerns the target Somatostatin receptor type 1 (Homo sapiens, UniProt P30872). Description: Inhibition of [125 I -Tyr]SRIF-14 binding to membranes isolated from CHO-K1 cells expressing cloned human SRIF receptor (sst-1) subtype. The class given is cell membranes.
For assay [3], the target named is Somatostatin receptor type 4 (Homo sapiens, UniProt P31391). Description: Inhibition of [125 I -Tyr]SRIF-14 binding to membranes isolated from CHO-K1 cells expressing cloned human SRIF receptor (sst-4) subtype. The format is cell membranes.
Assay [4] addresses T1, Somatostatin receptor type 2 (Homo sapiens, UniProt P30874). Description: Inhibition of [125 I -Tyr]SRIF-14 binding to membranes isolated from CHO-K1 cells expressing cloned human SRIF receptor (sst-2) subtype. The format is cell membranes.
Assay [5] concerns the target T2, Somatostatin receptor type 3 (Homo sapiens, UniProt P32745). Briefly: Inhibition of [125 I -Tyr]SRIF-14 binding to membranes isolated from CHO-K1 cells expressing cloned human SRIF receptor (sst-3) subtype. The class given is cell membranes.
The target in assay [6] is T2, Somatostatin receptor type 3. Briefly: Inhibitory concentration required to inhibit SRIF-14 induced reduction of cAMP in CHO-K1 cells expressing the human sst3 receptor. The format is functional, cell-based.
For assay [7], the target named is T1, Somatostatin receptor type 2. Description: Inhibition of [125 I -Tyr]SRIF-14 binding to membranes isolated from CHO-K1 cells expressing each of the cloned human SRIF receptor (sst-2) subtypes. The class given is cell membranes. The essentials:
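Stable CHO-K1 clones transfected with human receptor cDNA in pCMV5. Membranes prepared from these cells, 10-20 µg protein/well, incubated with 0.05-0.1 nM [125I-Tyr11]SRIF-14 in 50 mM HEPES pH 7.4, 0.2% BSA, 5 mM MgCl2 plus protease inhibitors, 50-90 min at 37 °C depending on subtype. GF/C filtration, then counting. Nonspecific binding defined with 0.1 µM SRIF-14. Ki obtained by nonlinear regression.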

Sequence of Somatostatin receptor type 1 (P30872 whole entry): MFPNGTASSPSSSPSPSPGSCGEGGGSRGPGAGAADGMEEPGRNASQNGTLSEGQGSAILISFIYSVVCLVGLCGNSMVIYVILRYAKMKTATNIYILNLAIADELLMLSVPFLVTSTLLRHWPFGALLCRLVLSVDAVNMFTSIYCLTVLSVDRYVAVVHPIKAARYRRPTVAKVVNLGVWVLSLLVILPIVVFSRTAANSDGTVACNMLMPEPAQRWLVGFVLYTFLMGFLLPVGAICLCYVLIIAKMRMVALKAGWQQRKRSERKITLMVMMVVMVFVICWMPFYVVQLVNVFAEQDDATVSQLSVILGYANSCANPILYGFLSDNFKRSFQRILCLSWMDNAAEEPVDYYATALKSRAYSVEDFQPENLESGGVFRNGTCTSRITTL
Sequence of Somatostatin receptor type 5 (P35346 whole entry): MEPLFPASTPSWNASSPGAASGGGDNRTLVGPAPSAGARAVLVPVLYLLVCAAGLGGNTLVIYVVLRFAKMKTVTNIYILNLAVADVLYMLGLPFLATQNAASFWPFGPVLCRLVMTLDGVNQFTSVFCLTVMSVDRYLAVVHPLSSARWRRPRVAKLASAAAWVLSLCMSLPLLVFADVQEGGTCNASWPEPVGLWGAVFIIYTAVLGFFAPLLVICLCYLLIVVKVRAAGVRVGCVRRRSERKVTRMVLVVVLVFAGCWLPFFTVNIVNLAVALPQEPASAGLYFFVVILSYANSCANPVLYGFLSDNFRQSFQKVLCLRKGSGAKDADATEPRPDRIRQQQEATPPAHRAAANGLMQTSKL
T1 sequence (P30874 whole entry): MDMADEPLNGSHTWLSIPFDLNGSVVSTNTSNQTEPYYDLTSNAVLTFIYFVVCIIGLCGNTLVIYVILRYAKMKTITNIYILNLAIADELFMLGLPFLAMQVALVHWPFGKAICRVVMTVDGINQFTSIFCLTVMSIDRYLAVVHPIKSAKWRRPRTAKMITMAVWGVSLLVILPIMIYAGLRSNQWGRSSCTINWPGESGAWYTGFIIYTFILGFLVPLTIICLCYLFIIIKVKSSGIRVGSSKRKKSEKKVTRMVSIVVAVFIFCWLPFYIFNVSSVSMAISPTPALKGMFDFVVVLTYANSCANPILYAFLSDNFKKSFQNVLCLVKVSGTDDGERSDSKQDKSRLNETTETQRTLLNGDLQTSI
Sequence of Somatostatin receptor type 4 (P31391 whole entry): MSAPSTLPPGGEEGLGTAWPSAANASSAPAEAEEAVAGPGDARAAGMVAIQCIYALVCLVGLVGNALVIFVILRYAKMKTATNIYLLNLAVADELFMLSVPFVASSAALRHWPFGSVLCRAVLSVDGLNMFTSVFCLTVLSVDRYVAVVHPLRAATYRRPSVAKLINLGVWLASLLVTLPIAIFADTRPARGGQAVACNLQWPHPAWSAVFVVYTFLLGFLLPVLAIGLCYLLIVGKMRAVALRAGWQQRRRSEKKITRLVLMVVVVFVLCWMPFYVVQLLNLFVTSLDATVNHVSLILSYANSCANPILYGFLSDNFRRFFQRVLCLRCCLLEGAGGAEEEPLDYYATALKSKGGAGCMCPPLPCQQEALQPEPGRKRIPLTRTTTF
T2 sequence (P32745 whole entry): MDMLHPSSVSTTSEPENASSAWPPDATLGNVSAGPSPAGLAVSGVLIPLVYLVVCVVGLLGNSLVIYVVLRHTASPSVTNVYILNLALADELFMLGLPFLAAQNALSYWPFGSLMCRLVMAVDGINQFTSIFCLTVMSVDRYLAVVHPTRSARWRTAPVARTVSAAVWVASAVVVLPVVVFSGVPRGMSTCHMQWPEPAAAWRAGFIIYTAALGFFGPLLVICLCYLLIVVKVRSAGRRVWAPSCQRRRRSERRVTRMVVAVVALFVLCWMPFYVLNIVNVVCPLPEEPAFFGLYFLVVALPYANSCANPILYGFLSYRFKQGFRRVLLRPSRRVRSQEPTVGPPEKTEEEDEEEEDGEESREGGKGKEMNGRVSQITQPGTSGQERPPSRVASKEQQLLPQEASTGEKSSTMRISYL

As to `c1ccc(-c2c[nH]c(C3Cc4c([nH]c5ccccc45)C(C4CCCCC4)N3)n2)cc1` (centres undefined), the inhibition constant (Ki) was more than 10000 nM in assay [1], 1800 nM in assay [2], more than 10000 nM in assay [3] and more than 10000 nM in assay [4].
`CCCCC1(CCCC)N[C@@H](c2nc(-c3ccccc3)cs2)Cc2c1[nH]c1ccccc21` yielded a Ki in assay [5] of 3800 nM.
Still for that read-out and setting: under `c1ccc(-c2c[nH]c([C@@H]3Cc4c([nH]c5ccccc45)C4(N3)C3CC5CC(C3)CC4C5)n2)cc1` (some centres undefined) stands 84 nM.
As to `CCCCC1(CCCC)N[C@H](c2nc(-c3ccccc3)c[nH]2)Cc2c1[nH]c1ccccc21` [listing 1 of 2 here], the Ki was 3700 nM in assay [1]; more than 10000 nM in assay [2]; 3.4 nM in assay [5]; 9800 nM in assay [3]; more than 10000 nM in assay [4]. The compound also registered a half-inhibitory concentration (IC50) in assay [6] of 6.8 nM.
In the case of `CCCCCC1(CCCCC)NC(c2nc(-c3ccccc3)c[nH]2)Cc2c1[nH]c1ccc(C)cc21` (centres undefined), in assay [5], the Ki is 6.9 nM. Further, in assay [6], the IC50 was determined as 450 nM.
As for `CCCCC1(CCCC)N[C@H](c2nc(-c3ccccc3)c[nH]2)Cc2c1[nH]c1ccccc21` [listing 2 of 2 here], in assay [5], the affinity, expressed as Ki, was 0.79 nM.
For the compound `CCCCC1(CCCC)N[C@@H](c2nc(-c3ccccc3)c[nH]2)Cc2c1[nH]c1ccccc21`, the Ki was 2200 nM in assay [1]; 3700 nM in assay [2]; 0.64 nM in assay [5]; 7100 nM in assay [3]; more than 10000 nM in assay [4]. For the same compound, the IC50 in assay [6] worked out at 2.7 nM.
`CC(=O)N1CCC2(CC1)N[C@@H](c1nc(-c3ccccc3)c[nH]1)Cc1c2[nH]c2ccccc12` came in with a Ki in assay [5] of 71 nM.
Same read-out and setting: under `CCCCC1(CCCC)N[C@H](c2nc(-c3ccccc3)c(-c3ccccc3)[nH]2)Cc2c1[nH]c1ccccc21` stands 5500 nM; under `CCCCCCC1(CCCCCC)N[C@H](c2nc(-c3ccccc3)c[nH]2)Cc2c1[nH]c1ccccc21`, 28 nM.
With `CCCCCC1(CCCCC)N[C@H](c2nc(-c3ccccc3)c[nH]2)Cc2c1[nH]c1ccccc21`, the inhibitory constant (Ki) in assay [1] is more than 10000 nM; in assay [2], more than 10000 nM; in assay [5], 0.92 nM; in assay [3], more than 10000 nM; in assay [4], more than 10000 nM. The compound also showed an IC50 in assay [6] of 0.84 nM.
As to `CCC1(CC)N[C@H](c2nc(-c3ccccc3)c[nH]2)Cc2c1[nH]c1ccccc21`, in assay [5], the affinity, expressed as Ki, was 11 nM.
Same read-out and setting: the value for `CCCCCC1N[C@H](c2nc(-c3ccccc3)c[nH]2)Cc2c1[nH]c1ccccc21` (some centres undefined) was 11 nM.
In assay [5], `COc1ccc(C2N[C@H](c3nc(-c4ccccc4)c[nH]3)Cc3c2[nH]c2ccccc32)cc1` (some centres undefined) returned an inhibition constant (Ki) of 60 nM.
On the same count and under the same terms, under `c1ccc(-c2c[nH]c([C@@H]3Cc4c([nH]c5ccccc45)C4(Cc5ccccc5C4)N3)n2)cc1` stands 13 nM; under `c1ccc(-c2c[nH]c([C@@H]3Cc4c([nH]c5ccccc45)C(c4ccncc4)N3)n2)cc1` (some centres undefined), 320 nM.
As to `CC1(C2CCCCC2)N[C@H](c2nc(-c3ccccc3)c[nH]2)Cc2c1[nH]c1ccccc21` (some centres undefined), the Ki was more than 10000 nM in assay [1]; 4400 nM in assay [2]; 0.9 nM in assay [5]; more than 10000 nM in assay [3]; more than 10000 nM in assay [4]. Besides, it took 5.4 nM to reach half-maximal inhibition in assay [6] (IC50).
Turning to `CN(C)c1ccc(C2N[C@H](c3nc(-c4ccccc4)c[nH]3)Cc3c2[nH]c2ccccc32)cc1` (some centres undefined), the Ki in assay [5] came out at 33 nM.
Same read-out and setting: the value for `O=[N+]([O-])c1ccccc1C1N[C@H](c2nc(-c3ccccc3)c[nH]2)Cc2c1[nH]c1ccccc21` (some centres undefined) was 200 nM; that for `c1ccc(-c2c[nH]c(-c3cc4c([nH]c5ccccc54)c(C4CCCCC4)n3)n2)cc1` was 750 nM.
Still for that read-out and setting: under `CCCCC1(CCCC)NC(c2nc(-c3ccccc3)c[nH]2)Cc2c1[nH]c1ccc(OCc3ccccc3)cc21` (centres undefined) stands 17 nM.
Regarding `CCCCC1(CCCC)NC(c2nc(-c3ccccc3)c[nH]2)Cc2c1[nH]c1ccc(Cl)cc21` (centres undefined), the inhibitory constant (Ki) in assay [5] was determined as 3.4 nM. In addition, the IC50 in assay [6] came to 43 nM.
As for `CCCCC1(CCCC)N[C@@H](c2nc(-c3ccccc3)c[nH]2)Cc2c1sc1ccccc21`, the Ki in assay [5] amounted to 430 nM.
The compound `C[C@@H](c1c[nH]c2ccccc12)[C@@H](NC(=O)N1CCC(n2c(=O)[nH]c3ccccc32)CC1)C(=O)N[C@@H](CCCCN)C(=O)OC(C)(C)C` showed a Ki in assay [7] of 0.01 nM.
